Measurements: ChEMBL document CHEMBL1949504, “Synthesis and anti-leishmanial activity of 5-(5-nitrofuran-2-yl)-1,3,4-thiadiazol-2-amines containing N-[(1-benzyl-1H-1,2,3-triazol-4-yl)methyl] moieties” (Eur J Med Chem, 2012)
The source made the active and inactive calls. The calls are words filed in the database; no cut-off is given here.

Assays:
Assay type in all cases: functional, organism-based
Leishmania major [1] = assay: Antileishmanial activity against promastigotes of Leishmania major […] by MTT assay
Procedure, shortened: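 Promastigotes of L. major vaccine strain MRHO/IR/75/ER were used. Two or more independent experiments were run in triplicate. IC50 was obtained by linear regression and reported as the mean. Meglumine antimonate served as the standard drug.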

Leishmania major [2] = assay: Antiamastigote activity against Leishmania major MHOM/1L/80/ER amastigotes infected in mouse primary peritoneal macrophages assessed as infectivity index after 24 hrs using Giemsa staining
Procedure, shortened: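 Macrophage infection and treatment were as for the amastigote counts: 1 × 10^6 peritoneal macrophages/well, infected 2 h at 3 promastigotes per cell, washed, then drug exposure for 24 h. Giemsa staining after methanol fixation, 100 cells examined per well. Infectivity index = % macrophages with at least one intracellular parasite × mean parasites per infected macrophage. Two experiment sets.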

Leishmania major [3] = assay: Antiamastigote activity against Leishmania major MHOM/1L/80/ER amastigotes infected in mouse primary peritoneal macrophages assessed as percentage of macrophage infectivity after 24 hrs using Giemsa staining
Procedure, shortened: (§1)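 Mouse peritoneal macrophages on glass coverslips at 1 × 10^6/well were infected for 2 h with stationary-phase promastigotes in RPMI (2 × 10^6/well, 3 parasites per macrophage). Extracellular parasites were washed off, then compound-containing medium was added for 24 h. Cells were methanol-fixed and Giemsa-stained, with 100 cells counted per well. Two experiment sets were run.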

Leishmania major [4] = assay: Antiamastigote activity against Leishmania major MHOM/1L/80/ER amastigotes infected in mouse primary peritoneal macrophages assessed as decrease in number of intracellular amastigotes per macrophage after 24 hrs using Giemsa staining; procedure, shortened: as §1

Row | Compound | IC50 (Leishmania major [1]; Leishmania major) | Activity (Leishmania major [2]) | Activity (Leishmania major [3]) | Activity (Leishmania major [4]) | IC50 (Leishmania major [1])
1 | O=[N+]([O-])c1ccc(Cn2cc(CNc3nnc(-c4ccc([N+](=O)[O-])o4)s3)nn2)cc1 | 32.7 µM | – | – | – | –
2 | O=[N+]([O-])c1ccc(-c2nnc(NCc3cn(Cc4cccc(Cl)c4)nn3)s2)o1 | 108 µM | – | – | – | –
3 | O=[N+]([O-])c1ccc(-c2nnc(NCc3cn(Cc4ccccc4F)nn3)s2)o1 | 19 µM | Active | Active | Active | –
4 | O=[N+]([O-])c1ccc(-c2nnc(NCc3cn(Cc4ccccc4Cl)nn3)s2)o1 | 18.9 µM | Active | Active | Active | –
5 | Cc1ccccc1Cn1cc(CNc2nnc(-c3ccc([N+](=O)[O-])o3)s2)nn1 | 25.2 µM | – | – | – | –
6 | O=[N+]([O-])c1ccc(-c2nnc(NCc3cn(Cc4ccc(Cl)c(Cl)c4)nn3)s2)o1 | 132 µM | – | – | – | –
7 | O=[N+]([O-])c1ccc(-c2nnc(NCc3cn(Cc4ccccc4)nn3)s2)o1 | 19.6 µM | Active | Active | Active | –
8 | Cc1ccc(Cn2cc(CNc3nnc(-c4ccc([N+](=O)[O-])o4)s3)nn2)cc1 | 12.2 µM | Active | Active | Active | –
9 | O=[N+]([O-])c1ccc(-c2nnc(NCc3cn(Cc4cccc(Cl)c4Cl)nn3)s2)o1 | 104 µM | – | – | – | –
10 | Cc1cccc(Cn2cc(CNc3nnc(-c4ccc([N+](=O)[O-])o4)s3)nn2)c1 | 21.9 µM | Active | Active | Active | –
11 | MEGLUMINE ANTIMONATE | – | – | – | – | 68300 µM
12 | O=[N+]([O-])c1ccc(-c2nnc(NCc3cn(Cc4c(F)cccc4Cl)nn3)s2)o1 | 17.4 µM | Active | Active | Active | –
13 | O=[N+]([O-])c1ccc(-c2nnc(NCc3cn(Cc4ccc(Cl)cc4)nn3)s2)o1 | 88.8 µM | – | – | – | –
14 | O=[N+]([O-])c1ccc(-c2nnc(NCc3cn(Cc4ccc(F)cc4)nn3)s2)o1 | 21.4 µM | Active | Active | Active | –
15 | O=[N+]([O-])c1ccc(-c2nnc(NCc3cn(Cc4ccc(Cl)cc4Cl)nn3)s2)o1 | 19.9 µM | Active | Active | Active | –
